Screening results deposited in PubChem BioAssay by Broad Institute.
Compounds with a hit are over-represented: about 1.7% of the library has one in this group of screens.
SKKanGAS inh = blocks kanamycin growth of S. pyogenes SKKanGAS strain. inhibition, % at 7.5 µM. BacTiter-Glo, 6 h. hit rate 1.3% among 300,000. AID 1662;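 active = mean replicate score, as percent of positive control median, at least 50; inconclusive = mean below 50 but one replicate at or above 50; inactive = mean and every replicate below 50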;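 note: strain carries kanamycin resistance gene driven by streptokinase promoter and grows in 40 µg/ml kanamycin; loss of luminescence reflects streptokinase promoter inhibition or plain growth inhibition; 0% = median of DMSO wells and 100% = positive control at its reference dose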
Rtt109 Vps75 = C. albicans Rtt109 histone acetyltransferase inhibition | AID 540336 | hit rate 0.16% among 330,000 | Q5AAJ8 | purified Rtt109/Vps75, ThioGlo CoA-SH fluorescence, 4 h | inhibition, % at 34.9 µM;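 active = inhibition of at least 50% in every replicate; inconclusive = best replicate reaches 50% inhibition but some replicates fall short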
Target sequence (Q5AAJ8 whole entry, looked up): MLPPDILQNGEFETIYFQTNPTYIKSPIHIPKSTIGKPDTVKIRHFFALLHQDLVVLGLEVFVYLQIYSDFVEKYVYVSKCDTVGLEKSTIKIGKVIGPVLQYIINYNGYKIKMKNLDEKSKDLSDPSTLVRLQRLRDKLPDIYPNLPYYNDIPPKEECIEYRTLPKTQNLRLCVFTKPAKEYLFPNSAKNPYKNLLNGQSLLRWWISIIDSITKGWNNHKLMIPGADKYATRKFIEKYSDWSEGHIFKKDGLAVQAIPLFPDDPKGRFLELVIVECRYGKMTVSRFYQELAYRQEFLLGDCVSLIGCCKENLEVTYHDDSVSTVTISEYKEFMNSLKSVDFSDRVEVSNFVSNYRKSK
PfHsp90 set2 = inhibits growth of yeast expressing Plasmodium falciparum Hsp90. hit rate 0.32% among 310,000. S. cerevisiae expressing PfHsp90, BacTiter-Glo ATP, 48 h; yeast lacking PDR1 and PDR3 efflux regulators. AID 504621. inhibition, % at 9.4 µM;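 active = every replicate shows inhibition above about 80%, whatever the replicate mean, limit read from the data; inconclusive = mean inhibition reaches the set limit but some replicate falls short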;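 note: 0% = DMSO neutral controls and 100% = 20 µM radicicol positive controls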
PglD DTNB = PglD (C. jejuni) enzyme inhibition; purified PglD enzyme, DTNB colorimetric CoA detection; hit rate 0.098% among 360,000; inhibition, % at 12.5 µM; in the data active = inhibition above about 16%, passing the limit was not always enough; inconclusive = no clear call, values can overlap the other calls
CSC inhib = blocks cancer stem cells; cancer stem cell-like cells viability, luminescence; inhibition, % at 7.5 µM; hit rate 1.1% among 300,000; AID 2717; in the data active = inhibition above about 75%; inconclusive = no clear call, values can overlap the other calls; tested in HMLE shEcad cells
FN deposition inh = fibronectin deposition inhibition; AH1F fibroblasts, Alexa488-fibronectin deposition fluorescence, overnight; hit rate 0.086% among 350,000; inhibition, % at 12.6 µM;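 active = mean inhibition across replicates of 30% or more, regardless of how many single replicates reach that level; inconclusive = mean under 30% yet at least half of replicates reach 30%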;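 note: positive control wells lacked labelled fibronectin entirely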
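Measured by – fluorescence 485/525 nm · System – AH1F fibroblast monolayer, labelled fibronectin deposition · Amount – 10000 cells per well · Buffer or medium – serum-reduced DMEM (2% serum) · Doses – single dose, pinned · Also added – fluorescent fibronectin at 24 nM final · Schedule – 1 h cell attachment, overnight exposure to compound and label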
The depositor's hits bear a star; u = inconclusive; x = not tested or not shown; ! = repeats disagree.

SMILES	SKKanGAS inh	Rtt109 Vps75	PfHsp90 set2	PglD DTNB	CSC inhib	FN deposition inh
CC1CCc2c(sc(NC(=O)CSc3ncn[nH]3)c2C#N)C1 (centres undefined)	6	1	11	2	38	10
C=CCn1c(O)c(N=NC(=S)Nc2ccc(OC)cc2)c2ccccc21	56*	14	-66	3	26	14
C[C@@H]1CN([C@H](C)CO)C(=O)c2cc(NC(=O)Nc3ccc4c(c3)OCO4)ccc2O[C@@H]1CN(C)C(=O)Nc1ccccc1	x	x	x	1	x	x
COc1ccc2sc(-c3ccc(SC)cc3)c(C#CCO)c2c1	x	-1	31	9	83*	-4
Clc1ccc(CN2CCc3c([nH]c4ccccc34)C2)cc1Cl	19	-3	-16	-2	124*	-2
C[C@H](CO)N1C[C@H](C)[C@@H](CN(C)S(C)(=O)=O)Oc2ccc(NC(=O)CCC(F)(F)F)cc2CC1=O	x	x	x	4	x	x
COCc1ccc(-c2c(-c3cccc(OC)c3)sc3ccc(OC)cc23)cc1	x	-5	-11	5	47	6
C[C@H](CO)N1C[C@H](C)[C@H](CN(C)C(=O)NC2CCCC2)Oc2ncc(-c3cccc(F)c3)cc2C1=O	x	x	x	-3	x	-3
O=C1CC(c2ccccc2)=NN1c1nc(-c2ccccc2)cs1	u	0	92*	x	44	-4
CCCCCCSc1ccc(-c2nc3ccccn3c2NCCCC)cc1	51*	-14	7	-1	86*	2
CCc1ccc(OCc2n[nH]c(=S)n2C(C)CCCC(C)C)cc1 (centres undefined)	42	8	-36	x	118*	x
CC1=C(C(=O)OC2CCCCCCC2)C(c2cc3c(cc2Br)OCO3)CC(=O)N1 (centres undefined)	43	2	-25	-1	118*	6
CO[C@@H]1CN(C)C(=O)c2cc(NS(=O)(=O)c3cccc(F)c3)ccc2OC[C@@H](C)NC[C@H]1C	x	x	x	-1	x	-9
O=C(COc1ccccc1)Nc1nnc(-c2ccc(F)cc2)o1	28	-3	-5	-6	1	1
CCC1=NN(C(=O)c2ccccc2Br)C(O)(c2ccc(Br)cc2)C1 (centres undefined)	5	-9	-1	-3	-9	4
COCC(=O)Nc1ccc2c(c1)C(=O)N(C)[C@@H]1CC[C@@H](CC(=O)NCCc3ccccc3)O[C@@H]1CO2	x	x	x	1	x	-8
CC(Nc1nc(-c2ccccc2O)nc2ccccc12)c1ccccc1 (centres undefined)	58*	-1	-6	2	59	1
CCCCCCn1c2c(c(=N)c3c1CCC3)CCC2	13	1	x	x	25	-5
COc1ccc(OC)c(NC(=O)N2CCCc3ccccc32)c1	1	3	-17	5	6	8
Cc1[nH]c2ccc(C(=O)N3CCN(c4cccc(Cl)c4)CC3)cc2c1C	27	-3	93*	x	65	9
CC(C)(C)c1ccc(-c2nc(NCc3cccnc3)c3ccccc3n2)cc1	27	-2	16	x	133*	x
CCCCn1c(CCCNC(=O)c2ccco2)nc2ccccc21	53*	1	1	x	-4	-10
COc1ccccc1C(=O)N1C[C@@H]2[C@H](c3ccccc31)[C@H](CO)N2C(=O)Cc1ccccc1	x	x	x	-1	x	7
CN(C)CCCN1c2ccccc2Sc2ccc(C(F)(F)F)cc21	-1	9	14	-2	9	-10
CCn1c(=O)c(C(=O)NCc2ccccc2OC)c(O)c2ccccc21	1	5	1	5	76*	-6
SMILES	SKKanGAS inh	Rtt109 Vps75	PfHsp90 set2	PglD DTNB	CSC inhib	FN deposition inh
CCCCCCCCC/C(=N\O)c1ccccn1	97*	16	111*	4	2	2
O=C(N/N=C/c1c(O)ccc2ccccc12)c1cccc(C(F)(F)F)c1	120*	0	91*	x	x	x
Cc1cc(C(=O)Nc2cccc([N+](=O)[O-])c2C)cs1	-5	-4	9	-3	6	-2
CC(NC(=O)C1CCC(C(=O)NC(C)c2ccccc2)CC1)c1ccccc1 (centres undefined)	2	0	-2	-3	110*	2
O=C(C[C@@H]1C[C@H]2c3cc(NS(=O)(=O)c4ccccc4)ccc3O[C@H]2[C@@H](CO)O1)NCC1CC1	x	x	x	5	x	3
O=C(NNC(=S)NC(=O)c1cccnc1)c1ccc(F)cc1	28	8	3	1	1	-3
CN(C)/C=C/C(=O)c1ccc(N2CCN(c3ncc(C(F)(F)F)cc3Cl)CC2)cc1	16	0	109*	1	26	x
